Source: PubChem BioAssay
Hits are enriched below; roughly 2.3% of the tested compounds scored in any of these assays.
TRPC4 potent – positive allosteric modulators of TRPC4, primary screen, cell-based, mouse TRPC4beta, HEK293 mu-opioid, Fluo-4 calcium. Short transient receptor potential channel 4 (Mus musculus), Q9QUQ5. DAMGO EC20, Fluo-4 Ca2+ flux; active compounds read high. B-score at 10 µM. 310,000 tested, 0.42% active;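 active = B-score of calcium response area above 5 SD of library B-scores, with initial fluorescence ratio within 5 SD of library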;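 also: B-score of integrated fluorescence ratio over time as area under calcium response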
TRPC4 inh – inhibitors of mouse TRPC4 channel, primary screen, Fluo4 calcium, HEK293 TRPC4beta/mu-opioid cells; DAMGO-evoked Fluo4 calcium flux; active compounds read low; B-score at 10 µM; 300,000 tested, 0.39% active; AID 2247, 2010;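 active = B-score over 3 SD under the library average, no early fluorescence shift, positive overall ratio signal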
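Assay system: Stable TRPC4beta/mu-opioid receptor HEK293 cells | Reagent: DAMGO in two steps, submaximal then maximal | Compound dosing: Single concentration per test compound | Signal: Fluo4 Ca2+ flux fluorescence | Evaluation: Per-well B score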
TRPC6 inhibitor – mouse TRPC6 channel inhibitors, primary screen, cell-based, HEK293, membrane potential dye. Short transient receptor potential channel 6 (Mus musculus), Q61143. AID 2553, 2010. B-score at 10 µM. 310,000 tested, 1.1% active. ACh-evoked depolarization; active compounds read low;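 active = B-score under library mean minus 3 SD, initial fluorescence not abnormally high, positive integrated signal ratio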;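 also: B-score derived from integrated fluorescence ratio over the kinetic read; more negative B-score means stronger inhibition of depolarization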
Target sequence (Q61143 whole entry, looked up): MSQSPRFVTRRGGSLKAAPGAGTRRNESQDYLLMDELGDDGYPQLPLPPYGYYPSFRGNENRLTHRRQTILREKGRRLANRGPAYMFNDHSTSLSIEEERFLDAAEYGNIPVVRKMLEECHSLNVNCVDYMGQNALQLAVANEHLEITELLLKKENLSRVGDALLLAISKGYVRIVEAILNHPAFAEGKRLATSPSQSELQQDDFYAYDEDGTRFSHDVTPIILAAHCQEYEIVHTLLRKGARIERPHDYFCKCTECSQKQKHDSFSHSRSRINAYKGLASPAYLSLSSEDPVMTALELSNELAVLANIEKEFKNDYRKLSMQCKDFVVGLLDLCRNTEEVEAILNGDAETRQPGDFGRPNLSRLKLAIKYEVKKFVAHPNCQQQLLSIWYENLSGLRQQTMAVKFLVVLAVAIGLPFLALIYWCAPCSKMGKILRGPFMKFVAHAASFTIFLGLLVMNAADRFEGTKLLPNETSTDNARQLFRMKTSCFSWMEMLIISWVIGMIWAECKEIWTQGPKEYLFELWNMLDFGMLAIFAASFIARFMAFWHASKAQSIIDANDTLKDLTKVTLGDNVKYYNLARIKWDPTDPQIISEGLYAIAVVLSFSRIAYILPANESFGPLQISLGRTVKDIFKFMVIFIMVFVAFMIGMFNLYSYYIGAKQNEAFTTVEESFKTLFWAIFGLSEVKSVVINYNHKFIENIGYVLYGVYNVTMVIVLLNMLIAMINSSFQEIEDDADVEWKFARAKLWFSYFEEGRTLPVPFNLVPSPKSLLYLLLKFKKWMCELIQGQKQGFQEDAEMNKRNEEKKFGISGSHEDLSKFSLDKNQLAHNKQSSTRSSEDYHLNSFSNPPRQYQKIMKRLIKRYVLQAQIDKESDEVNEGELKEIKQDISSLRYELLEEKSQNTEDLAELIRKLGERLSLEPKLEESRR
TRPC4 agonist – activators of mouse TRPC4 channel, primary screen, Fluo4 calcium, HEK293 TRPC4beta/mu-opioid cells; Short transient receptor potential channel 4 (Mus musculus), Q9QUQ5; Fluo4 calcium fluorescence; active compounds read high; B-score at 10 µM; 310,000 tested, 0.49% active;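 active = B-score above 5 SD of library B-scores, and initial fluorescence ratio not above library mean plus 5 SD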;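 also: positive B-score marks a calcium rise read as TRPC4 activation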
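Test system: HEK293 cells stably co-expressing mouse TRPC4beta and mu-opioid receptor | Schedule: Fluo4 dye loading 45 min at room temperature, 110 s recording | Measured by: Kinetic Fluo4 calcium fluorescence, 5 s baseline at 1 Hz | Evaluation: B score of integrated ratio | Controls: Buffer (low) and maximal DAMGO (high)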
TRPC6 act – mouse TRPC6 channel activators, primary screen, cell-based, HEK293, membrane potential dye; Short transient receptor potential channel 6 (Mus musculus), Q61143; HEK293-TRPC6 membrane potential dye fluorescence; active compounds read high; B-score at 10 µM; 310,000 tested, 0.13% active;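 active = B-score of the integrated fluorescence ratio above library mean plus 3 SD, and starting fluorescence ratio within library mean plus 5 SD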;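 also: higher score means more depolarization so channel activation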
TRPC4 sel inh 2 – second check of whether TRPC6 inhibitors also affect mouse TRPC4; HEK293 TRPC4/MOR, membrane potential dye fluorescence; channel activated by saturating DAMGO dose; shares compounds with TRPC6 inhibitor; 920 tested, 42% active; inhibition, % at 10 µM;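 active = compounds whose fluorescence signal differed from control wells by over 3 SD, either direction, in both duplicate plates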
TRPC4 spec – mouse TRPC4 modulation by TRPC6 hits, confirmation, selectivity assay for TRPC6 inhibitor project, cell-based, HEK293 TRPC4/mu-opioid, membrane potential dye; shares compounds with TRPC6 inhibitor; AID 2777, 2010; membrane potential fluorescence; activity change, negative = inhibition, % at 10 µM; 920 tested, 61% active;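 active = rise or fall in signal beyond 3 SD of buffer-only wells in both replicate plates, either sign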;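 also: integrated kinetic ratio of fluorescence range over baseline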
HEK293 MPD ctr 2-1 – nonspecific membrane potential effects, parental HEK293, confirmation, counter-screen for TRPC6 inhibitor project, cell-based, second counter screen | AID 2779, 2010 | 920 tested, 31% active | signal change vs control, % at 10 µM | shares compounds with TRPC6 inhibitor | parental HEK293 membrane potential dye fluorescence; maximal acetylcholine challenge after compound addition;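 active = membrane potential signal moving either way by over 3 SD of the maximum-effect control, in both duplicate plates, meaning non-specific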
HEK293 MPD ctr-1 – membrane potential modulation in parental HEK293, confirmation, counter-screen for TRPC6 inhibitor project, cell-based; parental HEK293 membrane potential dye fluorescence; 920 tested, 60% active; shares compounds with TRPC6 inhibitor; AID 2780, 2010; membrane potential signal change, % at 10 µM;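 active = membrane potential signal shifting up or down by more than 3 SD of buffer-only wells, on both duplicate plates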
HEK293 MPD ctr-2 – parental HEK293 membrane potential modulation, confirmation, counter-screen for TRPC6 modulator project, cell-based. membrane potential signal change, % at 10 µM. 2,400 tested, 51% active. shares compounds with TRPC6 inhibitor. AID 488924, 2010. membrane potential dye fluorescence;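 active = membrane potential signal moves up or down beyond 5 SD from buffer-only wells, on both duplicate plates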
HEK293 MPD ctr 2-2 – second counter-screen for TRPC6 modulators: effect in parental HEK293 cells; shares compounds with TRPC6 inhibitor; membrane potential dye fluorescence; after compound, maximal acetylcholine stimulation; inhibition, % at 10 µM; 2,400 tested, 14% active;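 active = membrane potential signal drops by more than 5 SD from the mean control signal, in both duplicate plates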;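 also: plate controls were acetylcholine ECmax control wells for no effect and buffer only wells for full effect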
TRPC4 ctr mod – TRPC4 modulation by TRPC6 hit compounds, confirmation, selectivity assay for TRPC6 modulator project, cell-based, HEK293 TRPC4/mu-opioid, membrane potential dye, mouse. 2,400 tested, 69% active. AID 488927, 2010. shares compounds with TRPC6 inhibitor. membrane potential fluorescence. percent change from control (negative = decrease, positive = increase), % at 10 µM;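 active = membrane potential signal moved up or down beyond 5 SD of buffer control wells, in both duplicate plates, actives on both sides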;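 also: plate controls were assay buffer wells for no effect and DAMGO maximal-effect wells for full effect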
TRPC4 ctr inh 2 – mouse TRPC4 off-target activity of TRPC6 modulators, second screen | 2,400 tested, 55% active | inhibition, % at 10 µM | shares compounds with TRPC6 inhibitor | HEK293 TRPC4/mu-opioid, membrane potential dye fluorescence; stimulated with maximal-effect DAMGO;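 active = drop in membrane potential signal beyond 5 SD of the control wells in both duplicate plates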;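 also: TRPC4 counter screen for TRPC6 hits run under conditions tuned for TRPC6 not TRPC4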
TRPC6 inh conf – mouse TRPC6 channel inhibitors, confirmation, HEK293 cells, membrane potential dye, duplicate; shares compounds with TRPC6 inhibitor; ACh-evoked depolarization; inhibition, % at 10 µM; 3,300 tested, 43% active;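 active = fluorescence ratio falls more than 5 SD below the full-stimulation control mean, in both duplicate runs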;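 also: integrated fluorescence ratio of peak minus minimum over baseline after agonist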
TRPC6 act confirm – mouse TRPC6 channel activators, confirmation, HEK293 cells, membrane potential dye, duplicate; 2,800 tested, 11% active; activation, % at 10 µM; HEK293-TRPC6 membrane potential dye fluorescence, FDSS; shares compounds with TRPC6 inhibitor; AID 488961, 2010;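 active = ratio signal rise beyond 5 SD above unstimulated control wells' mean, seen in both duplicate runs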;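 also: plate controls were buffer EC0 wells for no effect and acetylcholine ECmax response for full effect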
* hit, by the source's call; i = inactive; . = no result shown.

SMILES	TRPC4 potent	TRPC4 inh	TRPC6 inhibitor	TRPC4 agonist	TRPC6 act	HEK293 MPD ctr-2	HEK293 MPD ctr 2-2	TRPC4 ctr mod	TRPC4 ctr inh 2	TRPC6 inh conf	TRPC6 act confirm	others
O=C(NCCCn1ccnc1)c1ccc(C(F)(F)F)cc1	i	i	i	i	i	.	.	.	.	.	.
Cc1nc(N2CCN(Cc3ccccc3)CC2)nc2c1CCC2	i	i	i	i	i	.	.	.	.	.	.
CCS(=O)(=O)N1Cc2ccccc2CC1C(=O)Nc1nnc(SCc2ccc(C#N)cc2)s1 (configuration not stated)	i	i	i	i	23*	i	i	i	i	i	i
COc1ccc(CCNC(=O)c2cc3c(=O)n(C)c4ccccc4c3n2C)c(OC)c1	i	i	i	i	i	.	.	.	.	.	.
CC(C)c1ccc(/C=C2\SC(=O)N(CC(=O)NC3C=CS(=O)(=O)C3)C2=O)cc1 (configuration not stated)	i	i	i	i	i	.	.	.	.	.	.
CCCC(CCC)C(=O)OC1C[C@H]2CC[C@@H](C1)[N+]2(C)C (some centres not stated)	i	i	-8.7*	i	i	.	.	.	.	94%*	i	TRPC4 sel inh 2=i;TRPC4 spec=i;HEK293 MPD ctr 2-1=-30%*;HEK293 MPD ctr-1=i
O=C(NCCCN1CCOCC1)C1Nc2ccc(OC(F)(F)F)cc2C2C=CCC12 (configuration not stated)	i	i	-9.7*	i	i	i	i	i	i	i	i
N=c1c2ccccc2nc2n1CCCCCCCCCCC2	i	i	-7.6*	i	i	.	.	.	.	i	.	TRPC4 sel inh 2=50%*;TRPC4 spec=17%*;HEK293 MPD ctr 2-1=254%*;HEK293 MPD ctr-1=18%*
